Results of several laboratories.

SMILES	tested on	assay	system	conditions	endpoint	result
COc1ccc(N2CCN(CC(=O)Nc3ccc(C4=NN(C(C)=O)C(c5ccc(Br)cc5)C4)cc3)CC2)cc1 (stereo not drawn)	MCF-10A	cell growth or viability, MTT	–	50 µM, 96 h	viability	86%
O=C(O)COc1cccc(-c2nc(Nc3ccc4[nH]ncc4c3)c3ccccc3n2)c1	Solute carrier family 22 member 6 (SLC22A6, Homo sapiens, UniProt Q4U2R8)	transporter uptake, inhibitor, radiometric	–	–	IC50	> 500 µM
CCCN(CCC)CCOc1ccc2c(=O)c3c([nH]c2c1)CCCC3	–	metabolic stability	mouse, liver microsomes	1 µM, pH 7.4	half-life	26.9 min
Cc1cc(S(=O)(=O)N[C@]2(C)C[C@H](N3CCN(CC4CCN(c5ccc6c(c5F)n(C)c(=O)n6C5CCC(=O)NC5=O)CC4)CC3)C2)ccc1Nc1ncc(C(F)(F)F)c(N2CCC[C@](C)(O)C2)n1 (stereo partly drawn)	MDCK	–	Caco-2	1 µM, 2 h, pH 7.4	Papp A→B	3.2 ×10⁻⁶ cm/s
O=c1c2ccc(OCc3cccc(OC(F)(F)F)c3)cc2[nH]c2cc(Cl)cc(F)c12	–	metabolic stability	mouse, liver microsomes	1 µM, pH 7.4	half-life	> 60 min
Nc1nc(S)nc(O)c1N=Cc1cn(-c2ccccc2)nc1-c1ccccc1	MCF-10A	cell growth or viability	–	48 h	CC50	> 30 µM
CC(C)(C)OC(=O)N1CCC(Oc2ccc3c(=O)c4c(F)cc(Cl)cc4[nH]c3c2)CC1	–	metabolic stability	mouse, liver microsomes	1 µM, pH 7.4	half-life	> 60 min
Cc1cc(S(=O)(=O)N[C@H]2CC[C@H](CN3CCN(c4ccc(C5CCC(=O)NC5=O)c(Cl)c4)CC3)CC2)ccc1Nc1ncc(C(F)(F)F)c(N2CCC[C@](C)(O)C2)n1 (stereo partly drawn)	MDCK	–	Caco-2	1 µM, 2 h, pH 7.4	Papp A→B	1.3 ×10⁻⁶ cm/s
O=c1c2ccc(OCc3ccc(C(F)(F)F)cc3)cc2[nH]c2cc(Cl)cc(F)c12	–	metabolic stability	mouse, liver microsomes	1 µM, pH 7.4	half-life	> 60 min
Cc1cc(S(=O)(=O)NC2CC(N3CCN(CC4CCN(c5ccc(NC6CCC(=O)NC6=O)cc5C)CC4)CC3)C2)ccc1Nc1ncc(C(F)(F)F)c(N2CCC[C@](C)(O)C2)n1 (stereo partly drawn)	MDCK	–	Caco-2	1 µM, 2 h, pH 7.4	Papp A→B	3.5 ×10⁻⁶ cm/s
COc1ccc(N2CCN(CC(=O)Nc3ccc(C(=O)C=Cc4ccc(Cl)cc4Cl)cc3)CC2)cc1	MCF-10A	cell growth or viability, MTT	–	50 µM, 96 h	viability	86%
CNS(=O)(=O)c1ccc(Nc2ncc(C(F)(F)F)c([C@H]3CC[C@@](C)(O)CC3)n2)c(C)c1	MDCK	–	Caco-2	1 µM, 2 h, pH 7.4	Papp A→B	7.6 ×10⁻⁶ cm/s
O=c1c2ccc(Oc3ccccc3OC(F)(F)F)cc2[nH]c2cc(Cl)cc(F)c12	–	metabolic stability	mouse, liver microsomes	1 µM, pH 7.4	half-life	43.4 min
COc1ccc(N2CCN(CC(=O)Nc3ccc(C4=NN(C(C)=O)C(c5cc(OC)c(OC)c(OC)c5)C4)cc3)CC2)cc1 (stereo not drawn)	MCF-10A	cell growth or viability, MTT	–	50 µM, 96 h	viability	91%
CN(C)CCOc1ccc2c(=O)c3c([nH]c2c1)CCCC3	–	metabolic stability	mouse, liver microsomes	1 µM, pH 7.4	half-life	34.3 min
COc1ccc(C2CC(c3ccc(NC(=O)CN4CCN(c5ccc(Cl)cc5)CC4)cc3)=NN2C(C)=O)cc1 (stereo not drawn)	MCF-10A	cell growth or viability, MTT	–	50 µM, 96 h	viability	86%
CNS(=O)(=O)c1ccc(Nc2ncc(C(F)(F)F)c(N3CCC[C@](C)(O)C3)n2)c(C)c1	MDCK	–	Caco-2	1 µM, 2 h, pH 7.4	Papp A→B	16 ×10⁻⁶ cm/s
COc1ccc(-c2nn(-c3ccccc3)cc2C=Nc2c(N)nc(S)nc2O)cc1	MCF-10A	cell growth or viability	–	48 h	CC50	> 40 µM
Cc1ccc(C=CC(=O)c2ccc(NC(=O)CN3CCN(c4ccc(Cl)cc4)CC3)cc2)cc1	MCF-10A	cell growth or viability, MTT	–	50 µM, 96 h	viability	89%
Cc1cc(S(=O)(=O)N[C@H]2CC[C@H](CN3CCN(c4cccc(NC5CCC(=O)NC5=O)c4)CC3)CC2)ccc1Nc1ncc(C(F)(F)F)c(N2CCC[C@](C)(O)C2)n1 (stereo partly drawn)	MDCK	–	Caco-2	1 µM, 2 h, pH 7.4	Papp A→B	2.9 ×10⁻⁶ cm/s
C[C@H]1Oc2cc(cnc2N)-c2c(nn(C)c2C#N)CN(C)C(=O)c2ccc(F)cc21	–	–	male Sprague-Dawley rat, brain	oral, 10 mg/kg, 1 h, single dose	concentration	495 ng/g
COc1ccc(N2CCN(CC(=O)Nc3ccc(C4=NN(C(C)=O)C(c5ccc(Cl)cc5Cl)C4)cc3)CC2)cc1 (stereo not drawn)	MCF-10A	cell growth or viability, MTT	–	50 µM, 96 h	viability	89%
O=c1c2ccc(Oc3ccc(OC(F)(F)F)cc3)cc2[nH]c2cc(Cl)c(F)cc12	–	metabolic stability	mouse, liver microsomes	1 µM, pH 7.4	half-life	> 60 min
CC(=O)N1N=C(c2ccc(NC(=O)CN3CCN(c4ccc(Cl)cc4)CC3)cc2)CC1c1ccco1 (stereo not drawn)	MCF-10A	cell growth or viability, MTT	–	50 µM, 96 h	viability	84%
CNS(=O)(=O)c1ccc(Nc2ncc3cc(Cl)c(=O)n(C4CCCC4)c3n2)c(C)c1	MDCK	–	Caco-2	1 µM, 2 h, pH 7.4	Papp A→B	3.6 ×10⁻⁶ cm/s
O=c1c2cc(F)c(Oc3ccc(OC(F)(F)F)cc3)cc2[nH]c2cc(Cl)cc(F)c12	–	metabolic stability	mouse, liver microsomes	1 µM, pH 7.4	half-life	> 60 min
COc1ccc(N2CCN(CC(=O)Nc3ccc(C4=NN(C(C)=O)C(c5ccccc5)C4)cc3)CC2)cc1 (stereo not drawn)	MCF-10A	cell growth or viability, MTT	–	50 µM, 96 h	viability	87%
